Shown is part of a subset that was picked to be rich in hits.
N-glyco inh: N-linked glycosylation inhibition; D54 ERlucT glycosylation luciferase reporter, 24 h; percent of 100 nM tunicamycin response; reporter increase, % at 12.5 µM; 360,000 tested, 0.23% active;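 active means mean luciferase reporter signal, scaled so untreated is 0 and the glycosylation-blocking control 100, at or above a set limit in every replicate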;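 further: luciferase carries N-glycosylation sites so blocking glycosylation raises the light; 0% = median of neutral control wells and 100% = median of 100 nM tunicamycin wells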
T cell modulator: modulates CD8 T cell binding to vesicles; 2C CD8+ T cell-vesicle binding, flow cytometry; stronger effect = lower value; response (vesicle binding), % at 7 µM; 330,000 tested, 0.068% active;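 active means response, share of CD8 T cells binding vesicles, and their 90th percentile fluorescence all below set limits, cut at about 80% in these data, passing the limit was not always enough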;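 further: values below 100% mean blocked vesicle binding to the CD8+ T cells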
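Benchmarks: naked versus QL9-loaded vesicles / Assay system: purified 2C TCR transgenic mouse naive CD8+ T cells / Technique: high-throughput flow cytometry with anti-B7-1 and anti-CD8 staining / Timing: Cell–vesicle co-incubation 1.5 h at 37 °C, staining 20 min on ice / Read-out: percent CD8+ FL2 mean versus row control / Probe or stimulus: QL9-loaded Drosophila micro-vesicles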
ALR H2O2 inh: inhibitors of human sulfhydryl oxidase ALR; AID 485317; purified ALR, DTT oxidation, H2O2 HRP-luminol luminescence; 290,000 tested, 3.8% active; P55789; inhibition, % (no concentration beside the values);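 active means mean replicate inhibition above about 79%, with every replicate also reaching it, limit read from the data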
Target sequence (P55789 whole entry, looked up): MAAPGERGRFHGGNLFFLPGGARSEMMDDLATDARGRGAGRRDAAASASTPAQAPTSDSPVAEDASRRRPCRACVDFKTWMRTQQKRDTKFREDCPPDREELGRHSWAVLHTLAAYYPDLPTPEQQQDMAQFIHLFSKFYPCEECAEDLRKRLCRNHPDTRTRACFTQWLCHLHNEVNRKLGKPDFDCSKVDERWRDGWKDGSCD
* hit, by the source's call; i = inactive; / = not tested or not shown.

SMILES | N-glyco inh | T cell modulator | ALR H2O2 inh
C=CCN(CC(=O)O)S(=O)(=O)c1ccccc1C(F)(F)F | -1 | 166 | /
O=C(NCCc1ccccc1)C(=O)c1cn(CC(=O)N2CCCC2)c2ccccc12 | 5 | 34 | -8
COc1ccc(Cc2nnc(SC)n2-c2ccc(F)cc2)cc1OC | 0 | / | /
CC1=CC(=O)N(c2ccn(C)n2)C1=O | 2 | 269 | 0
Cc1oc(-c2ccccc2)nc1CC(=O)O | 2 | 156 | -5
COC(=O)C1=C(CCc2ccccc2)NC(=O)NC1c1ccc(Br)cc1 (stereo not drawn) | -2 | 673 | -7
O=C(NCc1cccs1)C1CCN(c2ccc(S(=O)(=O)N3CCOCC3)cc2Cl)CC1 | 24 | 572 | -3
Cn1c(=O)c2[nH]c(N=NNc3ccccc3F)nc2n(C)c1=O | 2 | 108 | 98*
COc1cc(Cl)c(C)cc1NC(=O)CN1CCN(C(=O)C2CC2)CC1 | 28* | 297 | 1
CCOc1ccc(NC(=O)CSc2nc(=O)n(Cc3cccnc3)c3c2CCC3)cc1 | -2 | 58 | 99*
COc1ccc(NCc2nc3ccccc3n2C)cc1 | -6 | 114 | 98*
O=C(CCN1C(=O)c2cccc([N+](=O)[O-])c2C1=O)NC1CCCCCC1 | 0 | 211 | -73
C/C(=N\NS(=O)(=O)c1ccc(Cl)cc1)c1ccc(O)cc1 | 1 | 493 | 96*
COc1ccc(Nc2ccccc2C(=O)O)cc1 | -1 | 156 | 99*
COc1ccc(-c2nc(=S)[nH][nH]2)cc1 | 1 | 275 | 99*
Cc1cccc(NC(=O)CC(C)(C)C)c1 | 1 | 333 | 0
NNc1nc2ccc(Cl)cc2s1 | 2 | 346 | /
COc1cccc2c1cc1c(=O)n(CC(=O)NCc3ccccn3)nc(C)n12 | 2 | 391 | -4
CC(C)(C)NC(=O)CSc1nc(O)cc(=O)n1-c1ccccc1 | 2 | 48 | 10
Cn1c(=O)c(=O)n(C)c2cc(N3CCCCC3)c(NS(=O)(=O)c3ccc([N+](=O)[O-])cc3)cc21 | 0 | 351 | 25
Cc1ccc(S(=O)(=O)N2CCN(C(=O)Cn3c(=O)cnc4ccccc43)CC2)cc1 | -1 | 350 | -1
Cc1nc2ccccc2n1-c1ccccc1 | 2 | 214 | -5
COc1cc(CNc2cc(C)ccc2C)cc(OC)c1OC | 1 | 594 | 99*
S=C(NCCc1ccccn1)Nc1cccc(Cl)c1 | -1 | 195 | 97*
O=c1cc(-c2ccc(O)cc2)oc2cc(O)c([C@@H]3O[C@H](CO)[C@@H](O)[C@H](O)[C@H]3O)c(O)c12 | 0 | 456 | /
SMILES | N-glyco inh | T cell modulator | ALR H2O2 inh
CCOC(=O)C1=C(N)OC2=C(C(=O)CCC2)C1c1ccccc1OC (stereo not drawn) | 0 | 671 | -13
CCOC(=O)c1c(C)c[nH]c1C | 1 | 237 | 0
CCOC(=O)C1CCCN(c2c(NCCCN(CC)c3cccc(C)c3)c(=O)c2=O)C1 (stereo not drawn) | 3 | 501 | 98*
COc1ccc(NC(=O)CSc2sc3c(O)cc(=O)[nH]c3c2C#N)c(OC)c1 | 3 | 196 | 33
COc1cc(CNCCc2ccc(S(N)(=O)=O)cc2)ccc1OCC(=O)N1CCCCC1 | 1 | 79* | -4
COc1ccc(S(=O)(=O)N2CCN(CC(=O)NC(C)c3cccs3)CC2)cc1 (stereo not drawn) | 4 | / | /
CCNC(=O)C1(C)CCN(C(=O)c2cccc(OC(F)(F)F)c2)C1 (stereo not drawn) | 1 | / | /
CCC(Oc1ccccc1)C(=O)Nc1ccccc1N1CCCC1 (stereo not drawn) | -3 | 300 | 32
CC(C)n1c(-c2ccco2)csc1=Nc1cccnc1 | -9 | 294 | 92*
Cc1ccc(-c2sc(-c3cccnc3)nc2CC(=O)O)cc1 | 1 | 465 | 99*
C[C@H](NC(=O)c1ccc(C(C)(C)C)cc1)C(=O)N1CCC2(CC1)NCCc1[nH]cnc12 | -1 | 355 | -4
CN(C)c1ccc(N=Nc2ccccc2C(=O)OCC(=O)NC2CCCC2)cc1 | -8 | 453 | 97*
C#CCN1C(=O)S/C(=C\c2ccc(-c3ccc(C(=O)O)cc3C)o2)C1=O | 2 | 223 | 90*
CCc1ccc(NC(=O)CSc2nc(NS(=O)(=O)c3ccccc3)cc(=O)[nH]2)cc1 | 1 | / | /
CCCc1nnc(NC(=O)c2nc(S(=O)(=O)Cc3cccc(C)c3)ncc2Cl)s1 | 12 | 427 | 13
Cc1cc(C)cc(Nc2ccc(C(=O)O)cc2N)c1 | 1 | 286 | /
O=C(NCC(c1ccc(F)cc1)N1CCOCC1)c1ccc(OCc2ccccc2)cc1 (stereo not drawn) | -5 | 651 | -5
Cc1c(OCC(=O)NCCCn2ccnc2)ccc2c3c(c(=O)oc12)CCC3 | 4 | 316 | -4
CCCCCCn1c(=O)c(C(=O)N/N=C/c2cccc(F)c2)c(O)c2ccccc21 | 3 | 175 | -4
CCCOc1ccc(F)cc1-c1cc(C(=O)Nc2ccccc2)[nH]n1 | 0 | / | /
C#CCN(C[C@@H]1[C@@H](OC(=O)NCc2ccccc2)[C@@H](OC(=O)NCc2ccccc2)CN(C(=O)OC(C)C)N1C(=O)OC(C)C)S(=O)(=O)c1ccc(C)cc1 | -4 | / | /
CC(C)CC(O)(CC(C)C)C(=O)NNc1ccccc1 | 2 | 170 | 99*
Cc1cccc(CC(=O)N2CCN(C(=O)c3ccco3)CC2)c1 | -1 | 99 | -2
O=C1CC(c2ccccc2)CC2=C1C1(CCCC1)N=C(Nc1nc3ccccc3o1)N2 (stereo not drawn) | -3 | / | /
O=C(CSc1nnc(SCc2cccc3ccccc23)s1)c1ccc2c(c1)OCO2 | 0 | 322 | -16
SMILES | N-glyco inh | T cell modulator | ALR H2O2 inh
CCc1nc2ccc(C(=O)NCc3ccc4c(c3)OCO4)cn2c1N(CCC(C)C)CCN(C)C | 2 | / | /
Cc1ccc(/C=N/NC(=O)CNC(=O)c2ccc(S(=O)(=O)N(C)C)cc2)o1 | 3 | 399 | -7
CC(=O)Oc1c(C(C)C)cc(N(C(C)=O)c2ccccc2)cc1C(C)C | -4 | 421 | -31
COc1ccc(Nc2nc(-c3cc4cccc(OC)c4oc3=O)cs2)cc1 | -1 | 289 | -5
O=C(NC1CCCC1)c1cccc(S(=O)(=O)Nc2ccccc2F)c1 | 3 | i | -22
Cc1ccc(CNc2ccc(N3CCOCC3)cc2)s1 | -1 | 698 | /
CSCCC(NC(=O)COc1ccccc1)C(=O)N(C)Cc1ccc(SC)cc1 (stereo not drawn) | -1 | 58 | -10
O=[N+]([O-])c1cc(S(=O)(=O)C(F)(F)F)ccc1Sc1nc2ccccc2s1 | 4 | 390 | 98*
O=C(NCc1ccc2c(c1)OCO2)c1cccc(C(=O)NCc2ccc3c(c2)OCO3)c1 | -3 | 178 | -19

Assay outcomes as filed in PubChem BioAssay.
